Experimental data from ChEMBL document CHEMBL1134690, “Preparation and cytotoxicity toward cancer cells of mono(arylimino) derivatives of beta-lapachone” (2001).

Key:
Assay type in all cases: functional
CCRF-CEM = assay: Cytotoxicity against leukemia CCRF-CEM cell lines; settings: Homo sapiens
Method in brief: (§1)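 NCI human tumor cell line screen. Growth inhibition was read across a test range of 10^-4 to 10^-8 M. GI50 is the concentration giving 50% growth inhibition.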

DU-145 = assay: Cytotoxicity against prostate DU-145 cell lines; settings: Homo sapiens; method in brief: as §1
OVCAR-5 = assay: Cytotoxicity against ovarian OVCAR-5 cell lines; settings: Homo sapiens; method in brief: as §1
NCI-H23 = assay: Cytotoxicity against lung NCI-H23 cell lines; settings: Homo sapiens; method in brief: as §1
MDA-MB-435 = assay: Cytotoxicity against breast MDA-MB-435 cell lines; settings: Homo sapiens; method in brief: as §1
SF-295 = assay: Cytotoxicity against CNS SF-295 cell lines; settings: Homo sapiens; method in brief: as §1
SN12C = assay: Cytotoxicity against renal SN12C cell lines; settings: Homo sapiens; method in brief: as §1
LOX IMVI = assay: Cytotoxicity against melanoma LOXIMVI cell lines; settings: Homo sapiens; method in brief: as §1
COLO 205 = assay: Cytotoxicity against colon […] cell lines; settings: Homo sapiens; method in brief: as §1
[1] = system: Panel (Carcinoma cell lines); assay: Mean graph midpoint growth inhibition of human cancer cell lines
Method in brief: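 Mean graph midpoint: the average GI50 across all human cancer cell lines successfully tested (~55) in the NCI screen. Values below or above the 10^-4 to 10^-8 M test range were set to the minimum (10^-8 M) or maximum (10^-4 M) concentration screened.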

Row | Compound | GI50 (CCRF-CEM) | GI50 (DU-145) | GI50 (OVCAR-5) | GI50 (NCI-H23) | GI50 (MDA-MB-435) | GI50 (SF-295) | GI50 (SN12C) | GI50 (LOX IMVI) | GI50 (COLO 205) | MGM [1]
1 | Cc1ccc(/N=C2\C(=O)C3=C(OC(C)(C)CC3)c3ccccc32)cc1 | 2560 nM | 1760 nM | 2030 nM | 920 nM | 190 nM | 1260 nM | 460 nM | 300 nM | 1800 nM | 0.89 µM
2 | COc1ccc(/N=C2\C(=O)C3=C(OC(C)(C)CC3)c3ccccc32)cc1 | 1540 nM | 870 nM | 12300 nM | 1170 nM | 96 nM | 880 nM | 900 nM | 890 nM | 1020 nM | 1.15 µM
3 | CC1(C)CCC2=C(O1)c1ccccc1/C(=N/c1ccc([N+](=O)[O-])cc1)C2=O | 19600 nM | 16800 nM | 14500 nM | 18300 nM | 15800 nM | 14900 nM | 15900 nM | 7590 nM | 16800 nM | 15.5 µM
4 | CC1(C)CCC2=C(O1)c1ccccc1/C(=N/c1ccccc1)C2=O | 1550 nM | 1560 nM | 1810 nM | 1230 nM | 200 nM | 1860 nM | 1120 nM | 220 nM | 1550 nM | 1.17 µM
5 | CC1(C)CCC2=C(O1)c1ccccc1C(=O)C2=O [LAPACHONE] | 1410 nM | 1740 nM | 1820 nM | 760 nM | 21400 nM | 1540 nM | 1450 nM | 310 nM | 1780 nM | 1.12 µM
